Test [1] has as its target T1, Phosphatidylinositol 4,5-bisphosphate 3-kinase catalytic subunit beta isoform (Homo sapiens, UniProt P42338). The test is described as follows: Inhibition of wild type PI3K-beta (unknown origin) assessed as decrease in ATP consumption using phosphatidylinositol bisphosphate and 100 uM ATP as substrate measured after 60 mins by luminescence assay. The essentials:
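Kinase-Glo read-out with 100 μM ATP, run alongside the D862Q mutant and the wild-type and reciprocal-mutant PI3Kα forms. IC50 is the mean of at least two duplicate experiments.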

The target of test [2] is T2, Phosphatidylinositol 4,5-bisphosphate 3-kinase catalytic subunit delta isoform (Homo sapiens, UniProt O00329).
T2 sequence (O00329 whole entry): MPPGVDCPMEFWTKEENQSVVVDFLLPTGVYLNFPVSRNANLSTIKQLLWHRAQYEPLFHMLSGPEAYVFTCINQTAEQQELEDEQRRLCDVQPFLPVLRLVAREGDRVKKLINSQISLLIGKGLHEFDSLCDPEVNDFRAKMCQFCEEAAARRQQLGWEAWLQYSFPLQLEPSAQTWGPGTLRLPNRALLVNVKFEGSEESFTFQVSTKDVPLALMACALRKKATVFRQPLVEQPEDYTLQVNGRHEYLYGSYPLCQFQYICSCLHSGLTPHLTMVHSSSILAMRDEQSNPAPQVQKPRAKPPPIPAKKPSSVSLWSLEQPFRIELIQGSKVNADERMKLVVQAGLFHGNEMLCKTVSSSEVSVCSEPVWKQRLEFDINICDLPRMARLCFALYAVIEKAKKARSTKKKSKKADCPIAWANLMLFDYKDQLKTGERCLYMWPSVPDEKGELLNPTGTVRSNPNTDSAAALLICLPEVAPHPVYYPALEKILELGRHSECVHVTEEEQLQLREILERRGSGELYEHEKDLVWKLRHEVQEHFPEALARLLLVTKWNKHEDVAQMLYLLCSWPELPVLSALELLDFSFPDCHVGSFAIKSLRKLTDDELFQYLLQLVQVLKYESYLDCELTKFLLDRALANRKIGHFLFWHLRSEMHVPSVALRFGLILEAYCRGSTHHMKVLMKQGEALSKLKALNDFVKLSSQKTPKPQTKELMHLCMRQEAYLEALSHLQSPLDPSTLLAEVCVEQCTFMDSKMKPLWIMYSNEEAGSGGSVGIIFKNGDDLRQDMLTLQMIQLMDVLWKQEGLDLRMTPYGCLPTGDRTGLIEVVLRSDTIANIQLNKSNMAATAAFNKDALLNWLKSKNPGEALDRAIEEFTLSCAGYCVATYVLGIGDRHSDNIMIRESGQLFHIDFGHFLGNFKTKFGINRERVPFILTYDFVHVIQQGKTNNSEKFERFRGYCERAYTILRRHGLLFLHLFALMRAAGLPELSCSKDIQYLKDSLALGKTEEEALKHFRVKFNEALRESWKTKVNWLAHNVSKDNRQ
As to the kind of experiment: Inhibition of PI3K-delta (unknown origin) assessed as decrease in ATP consumption using phosphatidylinositol bisphosphate and 10 uM ATP as substrate measured after 60 mins by luminescence assay.

In test [3] the target is Phosphatidylinositol 4,5-bisphosphate 3-kinase catalytic subunit beta isoform (Homo sapiens, UniProt P42338, D862Q). As to the kind of experiment: Inhibition of recombinant PI3K-beta D862Q mutant (unknown origin) expressed in baculovirus infected Sf21 cells assessed as decrease in ATP consumption using phosphatidylinositol bisphosphate and 100 uM ATP as substrate measured after 60 mins by luminescence assay. In a few lines: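 Kinase-Glo luminescent read-out of kinase activity with 100 μM ATP. Run alongside the wild-type PI3Kβ enzyme and the wild-type and reciprocal-mutant PI3Kα enzymes. IC50 values are means of at least two duplicate experiments.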

In test [4] the target is T1, Phosphatidylinositol 4,5-bisphosphate 3-kinase catalytic subunit beta isoform. The test is described as follows: Inhibition of PI3K-beta (unknown origin) assessed as decrease in ATP consumption using phosphatidylinositol bisphosphate and 10 uM ATP as substrate measured after 60 mins by luminescence assay.
The target in test [5] is Phosphatidylinositol 4,5-bisphosphate 3-kinase catalytic subunit alpha isoform (Homo sapiens, UniProt P42336). The test is described as follows: Inhibition of PI3K-alpha (unknown origin) assessed as decrease in ATP consumption using phosphatidylinositol bisphosphate and 10 uM ATP as substrate measured after 60 mins by luminescence assay.
Test [6] concerns the target Phosphatidylinositol 4,5-bisphosphate 3-kinase catalytic subunit gamma isoform (Homo sapiens, UniProt P48736). As to the kind of experiment: Inhibition of PI3K-gamma (unknown origin) assessed as decrease in ATP consumption using phosphatidylinositol bisphosphate and 10 uM ATP as substrate measured after 60 mins by luminescence assay.
Test [7] deals with RAC-alpha serine/threonine-protein kinase (Homo sapiens, UniProt P31749). The test is described as follows: Inhibition of IGF-1 induced Akt phosphorylation in PTEN-deficient human MDA-MB-468 cells pretreated for 2 hrs before IGF1 induction measured after 15 mins by Western blot analysis. The test is classed as cell-based.

In general, IC50 refers to the concentration that inhibits the measured activity by half.

Structures are written as SMILES.

Phosphatidylinositol 4,5-bisphosphate 3-kinase catalytic subunit beta isoform (Homo sapiens, UniProt P42338, D862Q), sequence (P42338 whole entry D862Q, canonical isoform): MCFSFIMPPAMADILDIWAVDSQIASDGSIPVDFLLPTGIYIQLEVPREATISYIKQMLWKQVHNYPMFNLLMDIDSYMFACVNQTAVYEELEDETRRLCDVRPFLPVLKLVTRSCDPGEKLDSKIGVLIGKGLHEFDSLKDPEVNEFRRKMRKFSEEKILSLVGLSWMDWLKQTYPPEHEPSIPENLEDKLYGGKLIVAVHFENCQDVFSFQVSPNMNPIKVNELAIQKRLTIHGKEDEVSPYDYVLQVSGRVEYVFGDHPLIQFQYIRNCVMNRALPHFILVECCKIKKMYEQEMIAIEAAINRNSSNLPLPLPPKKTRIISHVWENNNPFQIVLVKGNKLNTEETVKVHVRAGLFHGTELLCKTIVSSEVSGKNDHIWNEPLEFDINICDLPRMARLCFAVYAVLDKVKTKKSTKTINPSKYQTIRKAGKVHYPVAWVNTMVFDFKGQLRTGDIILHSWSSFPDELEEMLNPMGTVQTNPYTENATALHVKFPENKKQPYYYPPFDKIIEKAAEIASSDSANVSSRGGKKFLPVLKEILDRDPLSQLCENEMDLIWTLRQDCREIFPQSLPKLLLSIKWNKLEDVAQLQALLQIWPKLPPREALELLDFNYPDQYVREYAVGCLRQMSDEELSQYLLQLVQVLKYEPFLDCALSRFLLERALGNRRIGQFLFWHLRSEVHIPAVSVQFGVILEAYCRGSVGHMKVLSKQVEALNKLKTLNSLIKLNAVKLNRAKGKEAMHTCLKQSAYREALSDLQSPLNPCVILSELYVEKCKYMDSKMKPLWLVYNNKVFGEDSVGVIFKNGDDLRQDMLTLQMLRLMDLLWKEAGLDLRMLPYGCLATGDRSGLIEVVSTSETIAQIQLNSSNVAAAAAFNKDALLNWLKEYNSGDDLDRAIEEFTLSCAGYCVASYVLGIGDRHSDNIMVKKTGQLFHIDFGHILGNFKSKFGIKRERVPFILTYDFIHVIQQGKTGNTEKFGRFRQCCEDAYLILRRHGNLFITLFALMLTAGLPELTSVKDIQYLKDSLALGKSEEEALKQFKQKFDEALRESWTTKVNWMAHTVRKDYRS
Phosphatidylinositol 4,5-bisphosphate 3-kinase catalytic subunit alpha isoform, sequence (P42336 whole entry, canonical isoform): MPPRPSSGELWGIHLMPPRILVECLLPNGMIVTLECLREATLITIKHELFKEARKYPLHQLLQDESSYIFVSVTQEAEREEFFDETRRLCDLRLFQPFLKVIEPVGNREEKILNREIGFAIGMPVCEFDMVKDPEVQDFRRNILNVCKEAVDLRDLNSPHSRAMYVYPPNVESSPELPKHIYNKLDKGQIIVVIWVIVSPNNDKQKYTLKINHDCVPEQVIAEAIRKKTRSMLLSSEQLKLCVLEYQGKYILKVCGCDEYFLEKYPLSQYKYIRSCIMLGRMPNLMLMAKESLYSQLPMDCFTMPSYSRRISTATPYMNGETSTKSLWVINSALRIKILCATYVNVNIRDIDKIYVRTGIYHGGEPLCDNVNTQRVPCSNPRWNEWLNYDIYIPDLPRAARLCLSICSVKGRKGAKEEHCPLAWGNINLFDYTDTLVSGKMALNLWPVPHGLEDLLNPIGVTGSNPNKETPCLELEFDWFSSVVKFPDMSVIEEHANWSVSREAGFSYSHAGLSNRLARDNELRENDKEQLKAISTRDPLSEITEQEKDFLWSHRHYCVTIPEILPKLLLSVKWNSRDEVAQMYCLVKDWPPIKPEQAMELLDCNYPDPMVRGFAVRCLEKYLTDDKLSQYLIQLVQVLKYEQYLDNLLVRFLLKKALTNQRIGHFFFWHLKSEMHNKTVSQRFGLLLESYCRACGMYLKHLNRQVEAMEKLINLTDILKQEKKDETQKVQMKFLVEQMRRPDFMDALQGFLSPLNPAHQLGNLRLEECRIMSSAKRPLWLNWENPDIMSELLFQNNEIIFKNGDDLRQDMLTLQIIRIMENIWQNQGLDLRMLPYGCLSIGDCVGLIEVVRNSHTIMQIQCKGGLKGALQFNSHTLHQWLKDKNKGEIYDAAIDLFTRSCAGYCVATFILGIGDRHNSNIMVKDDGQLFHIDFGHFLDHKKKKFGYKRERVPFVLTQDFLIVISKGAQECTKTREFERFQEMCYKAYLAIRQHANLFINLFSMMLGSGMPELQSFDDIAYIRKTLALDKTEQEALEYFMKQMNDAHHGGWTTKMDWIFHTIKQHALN
Phosphatidylinositol 4,5-bisphosphate 3-kinase catalytic subunit gamma isoform, sequence (P48736 whole entry, canonical isoform): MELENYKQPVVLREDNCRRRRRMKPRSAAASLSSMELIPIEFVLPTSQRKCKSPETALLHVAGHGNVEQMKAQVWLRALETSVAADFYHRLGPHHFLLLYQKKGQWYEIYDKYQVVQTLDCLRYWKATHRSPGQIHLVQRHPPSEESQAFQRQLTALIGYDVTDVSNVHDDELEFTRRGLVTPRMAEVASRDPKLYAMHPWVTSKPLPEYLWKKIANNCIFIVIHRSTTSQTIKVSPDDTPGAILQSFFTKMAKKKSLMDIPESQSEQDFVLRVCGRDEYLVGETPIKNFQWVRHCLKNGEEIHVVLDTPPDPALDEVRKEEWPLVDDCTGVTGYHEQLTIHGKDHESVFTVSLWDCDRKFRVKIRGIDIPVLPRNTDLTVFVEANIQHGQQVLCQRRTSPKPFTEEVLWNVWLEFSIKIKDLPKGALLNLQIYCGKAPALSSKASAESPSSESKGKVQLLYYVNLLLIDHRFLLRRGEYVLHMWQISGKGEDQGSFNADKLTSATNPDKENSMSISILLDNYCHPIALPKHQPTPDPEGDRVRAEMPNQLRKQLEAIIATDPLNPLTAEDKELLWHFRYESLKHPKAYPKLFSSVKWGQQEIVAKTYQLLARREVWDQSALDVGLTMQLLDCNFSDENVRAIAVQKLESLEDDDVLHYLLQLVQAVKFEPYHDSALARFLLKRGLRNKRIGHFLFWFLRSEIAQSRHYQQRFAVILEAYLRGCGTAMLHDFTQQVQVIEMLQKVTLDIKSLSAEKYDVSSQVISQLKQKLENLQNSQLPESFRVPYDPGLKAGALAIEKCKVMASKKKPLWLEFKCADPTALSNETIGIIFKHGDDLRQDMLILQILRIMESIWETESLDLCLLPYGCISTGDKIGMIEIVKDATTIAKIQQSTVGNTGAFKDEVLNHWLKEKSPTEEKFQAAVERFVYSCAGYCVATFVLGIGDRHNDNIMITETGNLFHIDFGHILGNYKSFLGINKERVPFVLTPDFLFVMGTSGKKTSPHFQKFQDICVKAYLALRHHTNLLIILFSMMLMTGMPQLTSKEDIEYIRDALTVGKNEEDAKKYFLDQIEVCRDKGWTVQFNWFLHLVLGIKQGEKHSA
T1 sequence (P42338 whole entry, canonical isoform): as the sequence (P42338 whole entry D862Q, canonical isoform) above, with Q862D counted along it
RAC-alpha serine/threonine-protein kinase, sequence (P31749 whole entry): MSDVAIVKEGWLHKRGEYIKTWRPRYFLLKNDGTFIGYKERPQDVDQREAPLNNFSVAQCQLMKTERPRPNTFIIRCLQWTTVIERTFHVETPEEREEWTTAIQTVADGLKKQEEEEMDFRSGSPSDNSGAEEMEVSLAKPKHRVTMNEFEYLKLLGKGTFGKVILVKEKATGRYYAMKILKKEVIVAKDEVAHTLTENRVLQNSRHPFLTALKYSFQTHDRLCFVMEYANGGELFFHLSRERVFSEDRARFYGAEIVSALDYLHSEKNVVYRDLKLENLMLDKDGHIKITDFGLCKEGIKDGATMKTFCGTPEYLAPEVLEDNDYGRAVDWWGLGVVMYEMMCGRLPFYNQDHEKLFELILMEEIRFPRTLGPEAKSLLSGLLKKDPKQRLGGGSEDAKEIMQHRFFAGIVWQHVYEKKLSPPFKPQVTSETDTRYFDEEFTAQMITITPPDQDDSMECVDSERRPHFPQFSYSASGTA

Consider `C[C@H](N)C(=O)N1CCN(c2nc(N3CCOCC3)nc(-n3c(C(F)F)nc4ccccc43)n2)CC1`, for which the IC50 in test [1] was 62 nM; in test [2] it was 490 nM; in test [3], 890 nM; in test [4] it was 31 nM.
`O=C([C@@H]1CCCN1)N1CCN(c2nc(N3CCOCC3)nc(-n3c(C(F)F)nc4ccccc43)n2)CC1`: the IC50 in test [2] is 390 nM; in test [5], 2200 nM; in test [4] it was 26 nM; in test [6] it was over 10000 nM.
Take `CN[C@@H](C)C(=O)N1CCN(c2nc(N3CCOCC3)nc(-n3c(C(F)F)nc4ccccc43)n2)CC1`: the IC50 in test [2] was determined as 290 nM; in test [5] it was 1500 nM; in test [4], 260 nM; in test [6], 8000 nM.
The like results for `NCCCC[C@H](N)C(=O)N1CCN(c2nc(N3CCOCC3)nc(-n3c(C(F)F)nc4ccccc43)n2)CC1` were, in that order, 670 nM, 2300 nM, 50 nM and over 10000 nM.
On to `CC[C@H](C)[C@H](N)C(=O)N1CCN(c2nc(N3CCOCC3)nc(-n3c(C(F)F)nc4ccccc43)n2)CC1`, for which the IC50 was 140 nM in test [1]; 1000 nM in test [2]; 1400 nM in test [3]; 67 nM in test [4]; over 10000 nM in test [6].
For the compound `N[C@H](Cc1ccccc1)C(=O)N1CCN(c2nc(N3CCOCC3)nc(-n3c(C(F)F)nc4ccccc43)n2)CC1`, the IC50 is 3600 nM in test [2], over 10000 nM in test [4] and over 10000 nM in test [6].
`C[C@@H](N)C(=O)N1CCN(c2nc(N3CCOCC3)nc(-n3c(C(F)F)nc4ccccc43)n2)CC1`: the IC50 in test [2] is 70 nM; in test [4] it was 1000 nM; in test [6], 2000 nM.
On to `CN(C)CC(=O)N1CCN(c2nc(N3CCOCC3)nc(-n3c(C(F)F)nc4ccccc43)n2)CC1`, for which the IC50 is 330 nM in test [2], 1600 nM in test [5], 2400 nM in test [4] and over 10000 nM in test [6].
Regarding `N[C@@H](Cc1ccccc1)C(=O)N1CCN(c2nc(N3CCOCC3)nc(-n3c(C(F)F)nc4ccccc43)n2)CC1`, the half-inhibitory concentration (IC50) in test [1] was 74 nM; in test [2], 2200 nM; in test [3], 6000 nM; in test [7], under 10 nM; in test [4], 63 nM. Besides, the inhibition entry in test [7] was “Dose-dependent effect”.
In the case of `NCC(=O)N1CCN(c2nc(N3CCOCC3)nc(-n3c(C(F)F)nc4ccccc43)n2)CC1`, the IC50 stood at 110 nM in test [2], 1500 nM in test [5], 35 nM in test [4] and 9900 nM in test [6].
The like results for `NCCC(=O)N1CCN(c2nc(N3CCOCC3)nc(-n3c(C(F)F)nc4ccccc43)n2)CC1` were, in that order, 58 nM, 720 nM, 98 nM and 3900 nM.
The like results for `N[C@@H](Cc1ccc(O)cc1)C(=O)N1CCN(c2nc(N3CCOCC3)nc(-n3c(C(F)F)nc4ccccc43)n2)CC1` were, in that order, 1200 nM, 3300 nM, 220 nM and over 10000 nM.
The like results for `CC(=O)NCC(=O)N1CCN(c2nc(N3CCOCC3)nc(-n3c(C(F)F)nc4ccccc43)n2)CC1` were, in that order, 26 nM, 42 nM, 54 nM and 380 nM.

For the origin of these results see ChEMBL document CHEMBL2321664, “L-Aminoacyl-triazine derivatives are isoform-selective PI3Kβ inhibitors that target non-conserved Asp862 of PI3Kβ” (ACS Med Chem Lett, 2013).
